Bioassay records deposited in PubChem BioAssay by Sanford-Burnham Center for Chemical Genomics.
Rpn11 inh = blocks the human proteasome subunit Rpn11; hit rate 0.59% among 360,000; human 26S proteasome, Ub4-pepOG fluorescence polarization; 20S core pre-blocked with epoxomicin; inhibition, % at 20 µM; O00487;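 active = inhibition at 20 µM, scaled to each plate's controls, above about 33%, limit read from the data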
LMPTP block = blocks human LMPTP phosphatase | P24666 | recombinant LMPTP-A, OMFP fluorogenic substrate, fluorescence intensity | hit rate 0.22% among 360,000 | inhibition, % at 20 µM;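 active = compounds that cut the enzyme signal by at least half of the control window in the single-dose screen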;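 also: plate controls were DMSO wells with enzyme plus substrate for no effect and substrate without enzyme for full effect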
Target sequence (P24666 whole entry, looked up): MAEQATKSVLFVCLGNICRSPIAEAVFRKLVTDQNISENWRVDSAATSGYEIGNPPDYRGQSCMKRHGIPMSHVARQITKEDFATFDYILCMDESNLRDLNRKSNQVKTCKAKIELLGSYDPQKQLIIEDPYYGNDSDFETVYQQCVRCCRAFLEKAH
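Test system: LMPTP-A phosphatase enzyme. Amount: LMPTP-A at 0.625 nM final in the reaction. Reagent: OMFP substrate, 400 µM final. Times: 50 min at room temperature. Signal: endpoint fluorescence intensity from OMFP dephosphorylation. Read-out basis: % inhibition. Benchmarks: no-enzyme and uninhibited controls.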
DNMT1 inh = blocks human DNA methyltransferase DNMT1; P26358; DNMT1 molecular beacon, Hinp1I cleavage, fluorescence; inhibition (reported as % activation of signal), % at 10 µM; hit rate 0.83% among 360,000; AID 588458; in the data active = inhibition above about 50%
STEP block = STEP (human) phosphatase inhibition | recombinant STEP, OMFP fluorogenic substrate, fluorescence | inhibition, % at 20 µM | hit rate 0.25% among 360,000 | AID 588621;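 active = inhibition at 20 µM, scaled per plate between control wells, above about 37%, limit read from the data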;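 also: 0% = DMSO with enzyme and substrate and 100% = substrate only without enzyme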
Target sequence (P54829 whole entry, looked up): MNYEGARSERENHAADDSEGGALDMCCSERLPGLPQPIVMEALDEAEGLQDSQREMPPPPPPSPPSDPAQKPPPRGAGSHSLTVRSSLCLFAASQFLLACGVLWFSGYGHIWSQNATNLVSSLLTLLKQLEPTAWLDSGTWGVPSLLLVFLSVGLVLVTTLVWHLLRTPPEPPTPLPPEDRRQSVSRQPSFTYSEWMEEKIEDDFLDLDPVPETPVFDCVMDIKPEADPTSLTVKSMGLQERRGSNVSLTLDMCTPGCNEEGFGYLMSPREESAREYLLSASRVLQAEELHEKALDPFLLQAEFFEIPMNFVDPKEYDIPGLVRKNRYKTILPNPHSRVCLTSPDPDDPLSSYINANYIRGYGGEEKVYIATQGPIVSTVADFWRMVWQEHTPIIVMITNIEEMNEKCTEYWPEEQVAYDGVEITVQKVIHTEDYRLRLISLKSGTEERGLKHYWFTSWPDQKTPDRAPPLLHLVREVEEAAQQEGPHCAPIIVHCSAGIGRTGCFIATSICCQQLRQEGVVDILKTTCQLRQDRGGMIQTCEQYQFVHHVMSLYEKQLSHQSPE
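System: STEP phosphatase, cell-free reaction; Buffer or medium: Bis-Tris pH 6.0 buffer with DTT, detergent; Incubation: 20 min at room temperature, dark; Measured by: fluorescence, 480/540 nm.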
Scp1 inh = blocks human Scp-1 phosphatase activity. Q9GZU7. Recombinant Scp1, phosphopeptide, malachite green phosphate absorbance. inhibition, % at 20 µM. hit rate 0.88% among 340,000;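 active = inhibition above about 50% at 20 µM, limit read from the data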;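 also: plate controls were DMSO wells with enzyme for no effect and wells lacking enzyme for full effect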
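Test system: SCP-1 phosphatase catalytic domain, residues 76-261 | Compound dosing: One concentration, 20 µM, with 1.0% DMSO | Schedule: 45 min room-temperature reaction, 5 min colour, 30 min stabiliser | Detection: Absorbance at 630 nm | Read-out basis: % inhibition of SCP-1 phosphate liberation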
Beacon interf DR = beacon fluorescence artifact, dose response counter-screen | shares compounds with DNMT1 inh | molecular beacon fluorescence, spectral interference counter-screen | IC50, µM | 200 tested, under 10 active; call rule not given here
DNMT1 confirm = DNMT1 inhibition confirmation, single concentration; shares compounds with DNMT1 inh; DNMT1 molecular beacon HinP1I cleavage, fluorescence; inhibition, % at 10 µM; hit rate 8% among 2,300; AID 602385;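 active = average inhibition of at least 30% in the single-concentration confirmation test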
DNMT1 interf = counter-screen for DNMT1 inhibitors: spectral interference. DNMT1 molecular beacon spectral interference counterscreen, fluorescence 485/520. hit rate 1% among 2,300. shares compounds with DNMT1 inh. activation (fluorescence interference), % at 10 µM;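 active = activation of at least 30% at 10 µM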;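 also: DNMT1 catalytic domain with a HinP1I cleavage step and a FAM/dabcyl DNA beacon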
Rpn11 confirm = confirmation of human proteasome Rpn11 inhibitors. inhibition, % at 20 µM. shares compounds with Rpn11 inh. purified human 26S proteasome, Ub4-pepOG fluorescence polarization; proteasome pretreated with epoxomicin. hit rate 29% among 1,900
MMP-2 counter = blocks human MMP-2, flagging nonselective RPN11 hits; shares compounds with Rpn11 inh; recombinant MMP-2, FRET peptide cleavage fluorescence; inhibition, % at 20 µM; hit rate 4% among 1,900;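 also: human MMP-2 activated beforehand with APMA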
Thrombin FP = blocks bovine thrombin, flagging nonselective RPN11 hits | hit rate 13% among 1,900 | shares compounds with Rpn11 inh | AID 602333 | inhibition, % at 20 µM | bovine thrombin cleavage of Ub4-pepOG, fluorescence polarization;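 active = mean inhibition at least 40% at 20 µM, or signal 3 deviations below plate average, so some actives read negative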;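 also: plate controls were thrombin with DMSO for no effect and buffer wells lacking thrombin for full effect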
Active calls of the source: *; x = not tested or not shown. A selection: hits, their analogues and other compounds. The true share with any hit is near 2%. Rule as the data show it, unless noted: active = inhibition above about 40%; inactive = the rest.

SMILES | Rpn11 inh | LMPTP block | DNMT1 inh | STEP block | Scp1 inh | DNMT1 confirm | DNMT1 interf | Rpn11 confirm | MMP-2 counter | Thrombin FP | others
Cc1ccc(-n2cccc2/C=C2/C(=N)N3C(=NC2=O)SN=C3S(C)(=O)=O)cc1 | 61* | 10 | 76* | 4 | 31 | 19 | 2 | 63* | -1 | 29
CC(C)Cc1nnc(NC(=O)Cc2cccs2)s1 | 52* | 6 | 63* | 10 | 19 | 20 | -3 | 81* | 31 | 39
CCN1/C(=C\C=C2\C(=O)N(c3ccccc3)C(=S)N2C)Sc2ccccc21 | 48* | 16 | 55* | 7 | 14 | 2 | 0 | -2 | 0 | -5
CC(=O)NC(c1ccccc1)c1nc(-c2csc3ccccc23)cs1 (stereo unspecified) | 1 | -1 | 6 | 0 | x | x | x | x | x | x
CC1(C)Cc2c(C#N)c(NCCCO)nc(-c3ccccc3)c2CO1 | 68* | 2 | 66* | -5 | -9 | -1 | 4 | -10 | -26 | -14
COc1ccc(NC(=O)C2(C)CCN2CCc2ccccc2)cc1OC (stereo unspecified) | -2 | 1 | -1 | 0 | x | x | x | x | x | x
O=C(CCN1C(=O)/C(=C/c2ccco2)SC1=S)Nc1ccc(C(=O)O)c(O)c1 | 64* | 22 | 81* | 48* | 65* | 4 | 0 | 9 | 37 | -1
O=C1NC(Cc2ccc(O)cc2)c2nc3cc(F)c(F)cc3c(=O)n2-c2ncccc21 (stereo unspecified) | -7 | -1 | 2 | -1 | x | x | x | x | x | x
Fc1ccc(Nc2nc(-c3ccncc3)nc3ccccc23)cc1F | 80* | 13 | 56* | 14 | -13 | 7 | 1 | 17 | -18 | -23
CCOc1c(OC(C)=O)ccc(/C=C/c2ccc3cccc(OC(C)=O)c3n2)c1[N+](=O)[O-] | 2 | -1 | -6 | -2 | -5 | x | x | x | x | x
O=C(/C=C/c1ccc(Cl)cc1Cl)N1CCN(c2ccc([N+](=O)[O-])c(N3CCOCC3)c2)CC1 | -36 | 9 | -6 | -5 | -1 | x | x | x | x | x
C/C(=N/NC(=O)c1ccc(Br)o1)c1cccs1 | 4 | -1 | 1 | 0 | -5 | x | x | x | x | x
COc1ccc(-c2ccc3sc4ccccc4c(=O)c3c2)cn1 | 124* | 33 | 56* | 7 | 6 | 0 | -5 | 2 | -10 | -9
O=C(CCN1C(=O)/C(=C\c2ccco2)SC1=S)Nc1ccc(C(=O)O)c(O)c1 | 70* | 23 | 91* | 43* | 80* | 16 | 0 | 23 | 26 | 22
CC(=O)c1c(C)[nH]c(C(=O)Nc2cccc3ccccc23)c1C | -4 | 0 | 0 | 0 | -6 | x | x | x | x | x
Cc1ccc(-c2nnn3c2nc(NCCc2ccc(S(N)(=O)=O)cc2)c2ccccc23)cc1 | 57* | 21 | 89* | 2 | -2 | 7 | -2 | 46* | -137 | -8
O=C(COC(=O)Cc1ccsc1)NCc1ccccc1 | 39* | -2 | 74* | 23 | 2 | 3 | 4 | -3 | -15 | -18
Cn1ccc2c(N3c4ccccc4CCc4ccccc43)cc3c(c21)C1CCC3O1 (stereo unspecified) | 49* | 5 | 50* | 6 | x | 1 | 2 | 7 | -40 | -6
c1ccc(Cn2c(SCc3nc4ccccc4s3)nnc2-c2ccco2)cc1 | 74* | 37 | 104* | 11 | 26 | 1 | 6 | 7 | 29 | 3
CC1(C(=O)NCc2ccccc2)CN(S(C)(=O)=O)CC(=O)N1Cc1cccc(C(F)(F)F)c1 (stereo unspecified) | x | -1 | x | x | x | x | x | x | x | x
C#CCn1c(=NC(=O)c2cccs2)sc2cccc(OC)c21 | 68* | 11 | 58* | 2 | 17 | 3 | 33* | 50* | 7 | -9
COc1cccc(C(=O)NCC(=O)N/N=C/c2cccc(OC(=O)c3ccc([N+](=O)[O-])cc3)c2)c1 | -5 | 1 | -1 | 3 | -7 | x | x | x | x | x
Cc1ccc(OCC(=O)NNC(=O)CSc2ncnc3sc(C)c(C)c23)cc1 | 116* | 2 | 54* | -1 | -1 | 3 | 5 | 57* | 68* | -10
CCN(CC)C(=O)C1CCC(CNS(=O)(=O)c2cccc3nsnc23)CC1 (stereo unspecified) | -1 | -1 | -3 | 0 | -7 | x | x | x | x | x
CCOc1ccc(CCNc2ccc3nnc(-c4ccccc4)n3n2)cc1OCC | -2 | 2 | 28 | -14 | -7 | x | x | x | x | x
SMILES | Rpn11 inh | LMPTP block | DNMT1 inh | STEP block | Scp1 inh | DNMT1 confirm | DNMT1 interf | Rpn11 confirm | MMP-2 counter | Thrombin FP | others
O=C(N/N=C/c1ccc2c(c1)OCO2)c1sc2cc(Cl)ccc2c1Cl | 105* | 2 | 67* | 5 | 3 | 4 | -5 | 3 | -31 | -1
COc1cc(/C=N/NC(=O)Cn2ccc(C(F)(F)F)n2)cc(OC)c1OC | -5 | -1 | -2 | 0 | -4 | x | x | x | x | x
CC(C)N1CC(=O)N2CSCC2C1=O (stereo unspecified) | x | 0 | x | x | x | x | x | x | x | x
COc1ccc(-c2ccc(C#N)c(SCC(=O)Nc3sc4c(c3C#N)CCC4)n2)cc1OC | 83* | -1 | 61* | 1 | -1 | -3 | -4 | 12 | -18 | 4
CC(=O)c1ccc(-n2c(-c3cc(-c4ccco4)[nH]n3)n[nH]c2=S)cc1 | 7 | -2 | 1 | -2 | -2 | x | x | x | x | x
COc1ccc(C2=NN(c3nc(-c4ccccc4)c(CC(=O)O)s3)C(c3ccco3)C2)cc1 (stereo unspecified) | 69* | 2 | 56* | -1 | 10 | 4 | 1 | 25 | 24 | 17
Nn1cnc2c(ncn2C2OC(CO)C(O)C2O)c1=O (stereo unspecified) | 2 | 1 | -1 | -2 | x | x | x | x | x | x
CCc1cccc(NC(=O)C2CCCN2S(=O)(=O)c2ccc3c(c2)n(C)c(=O)c(=O)n3C)c1 (stereo unspecified) | 2 | -1 | 2 | -2 | 27 | x | x | x | x | x
CC1(C(=O)NS(=O)(=O)c2cccc(C#N)c2)CCN1C(=O)c1cccc2ccccc12 (stereo unspecified) | -2 | -3 | 6 | -3 | x | x | x | x | x | x
